Reference: publication PMC8105262 (Molecular imaging and biology, 2020)
Read-outs that look alike come from different tables or passages of the source. Each block holds one compound with its values, some of them ahead of it.

What was measured:
SV2A [1] = target: T1, SV2A (Mus musculus, UniProt Q9JIS5); type: binding
Outline: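 Mouse brain homogenate in 50 mM Tris-HCl with 2 mM MgCl2, pH 7.4, at 0.01 mg protein per well. Unlabelled ligand added from standard solutions of 0.1–50,000 nM, plus radioligand (~0.074 MBq, 2.3 nM). Shaken at 37 °C for 30 min, filters washed twice with buffer, then gamma counted. Binding expressed as pmol/mg protein. Nonspecific binding defined with 0.05 mM unlabelled ligand. Specific binding plotted against log total (hot + cold) ligand concentration.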

SV2A [2] = target: T1, SV2A; type: binding; remark: listed apart in the source
SV2A [3] = target: T1, SV2A; test: Dynamic small animal PET imaging of mouse brain with [^18F]SynVesT-1; type: in vivo
Outline: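 Female WT (C57BL/6J) and APP/PS1 mice, 88 ± 4 weeks, n = 3 each, under 1.5–2.5% isoflurane on a heating pad. Radiotracer given as an i.v. lateral tail-vein bolus (10.28 ± 3.74 MBq in 0.1 mL). Baseline emission data acquired 0–90 min p.i. on small-animal PET/CT. OSEM3D/MAP reconstruction with decay, attenuation, scatter, normalization and randoms corrections. Images co-registered to mouse brain atlas space for regional time-activity curves.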

SV2A [4] = conditions: rat brain homogenate; cited from earlier work
SV2A [5] = conditions: [^3H]UCB-J competitive binding, rat whole brain; cited from earlier work
[6] = tested on: SV2A binding in the hippocampus; conditions: APP/PS1 mice vs WT, [^11C]UCB-J PET; cited from earlier work
[7] = rodent brain, from time-activity curves

T1 sequence (Q9JIS5 whole entry): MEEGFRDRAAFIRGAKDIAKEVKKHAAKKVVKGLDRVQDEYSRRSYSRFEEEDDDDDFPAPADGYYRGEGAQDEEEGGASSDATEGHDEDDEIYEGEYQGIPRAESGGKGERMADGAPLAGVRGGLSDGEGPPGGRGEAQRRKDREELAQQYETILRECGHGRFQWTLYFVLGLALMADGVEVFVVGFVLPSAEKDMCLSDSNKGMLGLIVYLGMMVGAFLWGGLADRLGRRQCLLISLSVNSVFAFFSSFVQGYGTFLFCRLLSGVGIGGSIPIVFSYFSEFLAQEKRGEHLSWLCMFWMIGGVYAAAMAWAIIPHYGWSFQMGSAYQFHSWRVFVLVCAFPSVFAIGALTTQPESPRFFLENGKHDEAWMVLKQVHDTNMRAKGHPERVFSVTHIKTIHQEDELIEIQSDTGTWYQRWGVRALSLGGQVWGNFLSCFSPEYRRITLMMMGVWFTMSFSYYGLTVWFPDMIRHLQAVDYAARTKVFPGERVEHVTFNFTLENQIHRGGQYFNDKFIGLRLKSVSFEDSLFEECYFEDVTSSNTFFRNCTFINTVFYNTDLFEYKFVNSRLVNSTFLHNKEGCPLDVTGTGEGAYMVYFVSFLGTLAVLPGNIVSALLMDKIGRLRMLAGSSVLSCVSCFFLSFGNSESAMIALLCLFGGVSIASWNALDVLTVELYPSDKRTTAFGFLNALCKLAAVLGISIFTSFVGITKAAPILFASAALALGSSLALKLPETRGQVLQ

Bmax (SV2A [1]; mouse brain homogenate): 4.54 pmol/mg protein
Bmax (range over homologous competitive and autoradiographic saturation assays) (SV2A [1]; rodent brain tissue): 4.5–18 pmol/mg protein
Bmax (SV2A [2]; WT mouse brain sections): 1.8 ± 0.1 pmol/mg of brain tissue
Bmax (SV2A [2]; WT mouse brain sections, assuming 10% of brain tissue is protein): 18 ± 1 pmol/mg protein
Radioligand concentration at which total binding appeared to saturate (SV2A [2]; mouse brain sections): above 25 nM
Time of peak of brain time-activity curves (SV2A [3]; WT and APP/PS1 mice, i.v. bolus, 0–90 min scan): ≤ 20 min p.i.
BBB penetration (SV2A [3]; [7]): efficient BBB penetration
Binding kinetics in brain (SV2A [3]; [7]): reversible binding kinetics
SMILES: Cc1cnccc1CN1C[C@@H](c2cc(F)cc([18F])c2)CC1=O [[^18F]SynVesT-1, (R)-4-(3-Fluoro-5-(fluoro-^18F)phenyl)-1-((3-methylpyridin-4-yl)methyl)pyrrolidin-2-one]

SMILES: Cc1cnccc1CN1C[C@@H](c2cc(F)c(F)c(F)c2)CC1=O [UCB-J]
Kd (SV2A [4]): 2.6 ± 0.25 nM

Kd (SV2A [1]; mouse brain homogenate, 37 °C, 30 min, Kd=Ki=IC50−[radioligand]): 19.6 ± 1.38 nM
Kd (SV2A [2]; WT mouse brain sections, nonspecific binding with 1 mM levetiracetam): 9.8 ± 1.7 nM
SMILES: Cc1cnccc1CN1C[C@@H](c2cc(F)cc(F)c2)CC1=O [[^18F]SynVesT-1, (R)-4-(3-Fluoro-5-(fluoro-^18F)phenyl)-1-((3-methylpyridin-4-yl)methyl)pyrrolidin-2-one]

SMILES: Cc1cnccc1CN1C[C@@H](c2cc(F)cc(F)c2)CC1=O [SynVesT-1]
Ki (SV2A [5]): 2.2 nM

SMILES: CN1CCN(CCOc2cc(OC3CCOCC3)c3c(Nc4c(Cl)ccc5c4OCO5)ncnc3c2)CC1 [saracatinib]
Effect of treatment on decreased hippocampal SV2A binding [6]: restored to the same level as the WT mice
